T cruzi inh = T. cruzi replication inhibition | T. cruzi beta-gal in NIH3T3, luminescence, 90 h | inhibition, % (test concentration not listed) | 300,000 compounds, 1.4% hits | AID 1885;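 active = mean inhibition across valid replicates above about 55%, limit read from the data; inconclusive = mean below that limit but half or more replicates reach it; inactive = mean below it, under half of replicates reach it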;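 also: signal also drops with host cell toxicity which is not excluded here; higher percent means less beta-gal luminescence so fewer parasites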
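System – NIH/3T3 host cells with β-galactosidase reporter T. cruzi · Doses – single 50 nL compound addition per well in DMSO · Reagent – 5000 T. cruzi trypomastigotes/well · Medium – Low-serum DMEM with 2% FBS · Timing – ≥90 h infection period, 3 h prior cell attachment · Evaluation – parasite load inhibition, % · Technique – GalScreen luminescence, 60 min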
HIF act = HIF pathway transcriptional activation. activation, % at 7.5 µM (by protocol). 300,000 compounds, 0.32% hits. U2OS HRE-luciferase reporter, luminescence; normalized: DMSO 0%, desferrioxamine 100%;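 active = mean activation of at least 10% of the iron chelator positive control signal, with at least half of replicates also reaching 10%; inconclusive = mean and replicate majority disagree about reaching 10%; inactive = mean and most replicates under 10%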
CSC inhib = cancer stem cell inhibition; cancer stem cell-like cells viability, luminescence; inhibition, % at 7.5 µM; 300,000 compounds, 1.1% hits; in the data active = inhibition above about 75%; inconclusive = no clear call, values can overlap the other calls; tested in HMLE shEcad cells
Calb FLC = C. albicans growth modulation with fluconazole; C. albicans CaCi-2 + fluconazole, Alamar Blue growth, 48 h; growth inhibition, % (concentration not given with the values); 300,000 compounds, 0.57% hits; AID 1979;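 active = growth inhibition above about 58% in most replicates, limit read from the data, passing the limit was not always enough; inconclusive = exactly half the replicates above a set limit; inactive = most replicates below a set limit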;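 also: all wells also contain fluconazole at 8 µg/ml as a sub-toxic cotreatment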
Beta cell apopt = beta cell apoptosis inhibition | INS-1E cytokine-induced death, ATP luminescence, 48 h; percent of positive-control rescue, neutral wells zero | protection from apoptosis, % (no concentration beside the values) | AID 435005 | 300,000 compounds, 0.8% hits;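 active = Every replicate reaches about 75%, or at least half do and their mean reaches it too, limit read from the data; inconclusive = At least half of replicates reach the limit but their mean does not; inactive = Under half of replicates reach the limit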;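 also: higher means more ATP so stronger rescue from cytokine killing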
PolyA inhibitor = blocks polyadenylation in yeast reporter cells; S. cerevisiae SKY197-pL101 polyadenylation reporter, beta-gal luminescence; efflux-impaired pdr1/pdr3 knockout yeast; score 100 = 6 SD above DMSO; activity score, % at 12 µM; 300,000 compounds, 0.02% hits; AID 1875;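 active = lowest replicate activity score at least 50, where 100 means six control SD above control mean; inconclusive = lowest score under 50 but half or more replicates reach 50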;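 also: yeast exposed to compound for 9 h at 30 °C; higher score means more reporter readthrough which indicates perturbed polyadenylation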
Large screens that a line does not name were inactive. Rows were chosen to be rich in hits. Some 3.1% of all compounds tested hit in one or more screens of this group.

Cc1ccc(OCC(=O)NNC(=S)NC(=O)C2CC2)c(C)c1	Calb FLC 103 (no result: T cruzi inh, HIF act, PolyA inhibitor)
COc1ccccc1N1CCN(Cc2cc(Br)c(O)c3ncccc23)CC1	T cruzi inh 59, HIF act 12, CSC inhib 77, Calb FLC 88, Beta cell apopt 102
Cc1nc(-c2ccc(S(=O)(=O)Oc3ccc(Cl)cc3Cl)s2)cs1	none (no result: Beta cell apopt)
OC12CC3C[C@H](C1)C(N1CCOCC1)[C@@H](C3)C2 (stereo partly drawn)	none
COc1ccc(-c2cc(C(=O)O)nc3ccc4ccccc4c23)cc1OC	none
Cc1ccc([N+](=O)[O-])cc1NC(=O)CN(C1CCCCC1)S(=O)(=O)c1ccc(Cl)cc1	T cruzi inh 59 (no result: CSC inhib, Beta cell apopt)
O=C(Nc1cc(Sc2ccccn2)cc([N+](=O)[O-])c1)c1ccc(Cl)cc1	Beta cell apopt 75.3
O=C(N/N=C/c1ccc(O)cc1)Nc1cccc2nsnc12	T cruzi inh 62
COC(=O)CC(NS(=O)(=O)c1cccs1)c1ccc2c(c1)OCO2 (stereo not drawn)	none
CCOc1ccc(CCNC(=O)Cn2c(=O)c3cccn3c3cccnc32)cc1	none
Cc1ccccc1NC(=O)/C=C/c1cccs1	none
OCc1ccc2c(c1)c(-c1ccc3c(c1)OCCO3)c(-c1ccccc1)n2-c1ccccc1	CSC inhib 92 (no result: T cruzi inh, HIF act, Calb FLC, PolyA inhibitor)
O=C(NC(=S)Nc1ccc(N2CCCCC2)c(Cl)c1)c1cccs1	CSC inhib 81.2
Cc1[nH]n(-c2ccccc2)c(=O)c1/C=N/Nc1nncc(-c2ccccc2)n1	T cruzi inh 70, CSC inhib 110, Calb FLC 105, Beta cell apopt 91
CSc1ccc(S(=O)(=O)Nc2ccc(N3CCOCC3)c(Cl)c2)cc1	Beta cell apopt 104
c1ccc(-c2nc(N3CCCCCC3)c3ccccc3n2)nc1	T cruzi inh 63.5, Beta cell apopt 123.5
Oc1ccc(Br)cc1C=Nc1ccc(Cl)cc1	none
Cc1ccccc1CC1(CO)CCCN(Cc2ccc(C#CC(C)(C)O)cc2)C1 (stereo not drawn)	none
COc1ccc(C)cc1NC(=O)CSc1nnc(COc2ccc(Cl)cc2)n1Cc1ccco1	CSC inhib 79
Cc1cccc(-c2n[nH]c([N+](=O)[O-])n2)c1	none
COc1ccc(CC(=O)NNC(=O)c2ccccc2)cc1OC	none (no result: T cruzi inh, HIF act, Calb FLC, PolyA inhibitor)
c1ccc(CNc2ncnc3sccc23)cc1	none
CC(C)Cn1c(/C=N/Nc2nc3ccccc3[nH]2)nc2ccccc21	HIF act 23.4 (no result: CSC inhib, Beta cell apopt)
Cc1cccc(-c2ncc(S(=O)(=O)C(C)(C)C)c(N)n2)c1	none
OCCNCc1ccc(OCc2ccc(Cl)cc2Cl)cc1	none
CC1CCCC2(C1)NC(=S)N(c1ccccc1)N2 (stereo not drawn)	Calb FLC inconclusive
CCOC(=O)c1c(NC(NC(=O)C(C)C)C(Cl)(Cl)Cl)sc2c1CCC2 (stereo not drawn)	CSC inhib 101
CC(=O)c1ccc2oc3ccccc3c(=O)c2c1	none
CCC(c1nnnn1Cc1ccco1)N1CCN(c2cc(Cl)ccc2C)CC1 (stereo not drawn)	CSC inhib 94
CC(=O)N1c2ccc(S(=O)(=O)NCCc3ccccc3)cc2CC1C (stereo not drawn)	HIF act 18
OCCN1CCN(Cc2cccc(Oc3ccc(Cl)cc3)c2)CC1	T cruzi inh 60.7
CC(C)CC(Nc1ncnc2scc(-c3ccccc3)c12)C(=O)O (stereo not drawn)	PolyA inhibitor 60.4
COc1ccc(C(=O)NCCc2c[nH]c3ccccc23)cc1OC	none
Nc1ncnc2c1ncn2C1CCCO1 (stereo not drawn)	none (no result: T cruzi inh, HIF act, Calb FLC, PolyA inhibitor)
O=C(CC1C(=O)NCCN1Cc1cccc(C(F)(F)F)c1)NC1CCCCCC1 (stereo not drawn)	none
Cc1ccc(C2(c3ccc(C)cc3)CC2C(=O)Nc2ccc([N+](=O)[O-])cc2O)cc1 (stereo not drawn)	T cruzi inh 55, CSC inhib 174, Beta cell apopt 125
Cc1cc(C)cc(NC(=S)NCC2CCN(C(C)c3ccccc3)C2)c1 (stereo not drawn)	none
Cc1nc2cc(NC(=O)Nc3nccs3)ccc2n1C	none (no result: CSC inhib, Beta cell apopt)
CCn1c(-c2ccc(C)cc2)nn(CC(=O)NCCc2ccccc2)c1=S	Beta cell apopt 127
Cc1ccc([N+](=O)[O-])cc1NC(=O)C1CCN(S(C)(=O)=O)CC1	none
COc1ccc(C(C)NCCC(c2ccc(OC(C)C)cc2)c2ccccc2OC)cc1 (stereo not drawn)	T cruzi inh inconclusive, CSC inhib 104.1, Beta cell apopt 82.0
O=C(O)CCCN1C(=O)/C(=C\C(Cl)=C\c2ccccc2)SC1=S	CSC inhib 78.7
O=c1c2cc(NC(=S)NCCCN3CCC(Cc4ccccc4)CC3)ccc2nc2n1CCCCC2	T cruzi inh 57, CSC inhib 101
CCN1C/C(=C/c2ccc(OC)c(O)c2)C(=O)/C(=C/c2ccc(OC)c(O)c2)C1	CSC inhib 102, Beta cell apopt 97
O=[N+]([O-])c1cc(O)c2ncccc2c1	Calb FLC 105 (no result: Beta cell apopt)
Cc1ccccc1NC(=O)c1ccccc1O	HIF act 408, Calb FLC inconclusive
C=C(CC1([C@@H](NP(=O)(c2ccccc2)c2ccccc2)[C@H]2C[C@@H]2CCCC)CC1)c1ccccc1	CSC inhib 123
Cc1ccccc1NS(=O)(=O)c1cc(C(=O)N2CCCC2)ccc1Cl	none
CC[C@@]12C(=O)N(c3ccc(OC)cc3)C(=O)N1[C@H](c1cccc(C)c1)[C@@H]1C(=O)N(Cc3ccccc3)C(=O)[C@@H]12	none
Cc1nc2c(C(=O)NCCC(C)C)c[nH]n2c(=O)c1Cl	none
Cc1ccc(Cl)cc1N1CCN(Cc2nc3c(c(=O)[nH]c(=O)n3C)n2Cc2ccccc2F)CC1	CSC inhib 118
Cc1cc(C)cc(N2C(=O)CC(Sc3ncn[nH]3)C2=O)c1 (stereo not drawn)	none
CCOC(=O)c1c(NC(=O)C[n+]2ccc(N(C)C)cc2)sc(C)c1C	T cruzi inh 62
Cc1ccc(NC(C)C(=O)N/N=C/c2ccc([N+](=O)[O-])s2)cc1 (stereo not drawn)	T cruzi inh 82.1
CC(C)(C)CC(C)(C)c1ccc(OCCOCC[N+](C)(C)Cc2ccccc2)cc1	CSC inhib 118.0, Beta cell apopt 100.0 (no result: T cruzi inh, HIF act, Calb FLC, PolyA inhibitor)
OC(CNC1CCCCC1)COCCOc1ccc(Br)cc1 (stereo not drawn)	Beta cell apopt 106.3
COC(=O)Cc1ccc(NC(=S)NC(C)(C)C)cc1	HIF act 25
COc1cccc(NC(=O)Cn2nnc(C(=O)Nc3cc(Cl)ccc3OC)c2N)c1	none
Cc1ccc(-c2csc(=Nc3cccnc3)n2CCCn2ccnc2)cc1C	T cruzi inh 64
COc1ccc(/C=N/NC(=S)Nc2ccccc2[N+](=O)[O-])cc1O	CSC inhib 88.7
C/C(=N\Nc1nc(N2CCCCCC2)nc(N2CCCCCC2)n1)c1ccccc1	none

Screens deposited in PubChem BioAssay by Broad Institute.
